Eleven molecules from ChEMBL document CHEMBL2057095, “Discovery and SAR of orally efficacious tetrahydropyridopyridazinone PARP inhibitors for the treatment of cancer” (Bioorg Med Chem, 2012) can be followed below.

A short description of series [1]: Half life in mouse at 3 mg/kg, iv. The format is ADME, organism-based. More on the design: dose 3 mg/kg, route intravenous. As to conditions: in vivo. The essentials: (§1)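 Standard mouse PK: oral dose of 10 mg/kg and intravenous dose of 3 mg/kg; plasma concentrations determined up to 8 h.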
A short description of series [2]: Volume of distribution at steady state in mouse at 10 mg/kg, po and 3 mg/kg, iv. The format is ADME, organism-based. The following applies: in vivo, read-out: Vdss. Put shortly: as §1
Series [3] in a line: AUC (0 to 3 hrs) in mouse at 10 mg/kg, po. It counts as ADME, organism-based. Details: time < 3 hr, dose 10 mg/kg, route oral. The following applies: plasma. The essentials: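 Screening mouse PK: single oral dose of 10 mg/kg; plasma concentrations determined up to 3 h.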
Series [4] in a line: (§2) AUC (0 to 8 hrs) in mouse at 10 mg/kg, po. It counts as ADME, organism-based, Plasma. More on the design: time < 8 hr, dose 10 mg/kg, route oral. The following applies: plasma. The essentials:
as §1

The nature of series [5]: (§3) Oral bioavailability in mouse at 10 mg/kg. The following applies: in vivo. The format is ADME, organism-based. The essentials: as §1
The nature of series [6]: (§4) Clearance in mouse at 10 mg/kg, po and 3 mg/kg, iv. The format is ADME, organism-based. The following applies: in vivo. The essentials:
as §1

Series [7] is described as follows: Cmax in mouse at 10 mg/kg, po. The format is ADME, organism-based. Details: dose 10 mg/kg, route oral. The following applies: in vivo. The essentials:
as §1

Series [8] concerns Mus musculus. The series is described as §2. As to conditions: in vivo, 8 h. More on the design: time < 8 hr, dose 10 mg/kg, route oral. It counts as ADME, organism-based, Plasma. The essentials:
as §1

The subject of series [9] is Mus musculus. The description is as §3. The format is ADME, organism-based. The following applies: in vivo. The essentials:
as §1

The test system of series [10] is Mus musculus. The series is described as §4. It counts as ADME, organism-based. As to conditions: in vivo. Put shortly:
as §1

For series [11], the system named is Mus musculus. In words: Toxicity in C57BL/6 mouse bearing B16F10 tumor assessed as body weight loss at 50 mg/kg/day, po administered QD from day 5 to day 9 post-tumor implantation relative to vehicle-treated control. It counts as organism-based. More on the design: route oral. The following applies: in vivo. The essentials:
(§5)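 Syngeneic B16F10 model: 6 × 10⁴ cells with 50% matrigel implanted s.c. into the flank of female C57BL/6 mice (6–8 weeks, 20 g). […] TMZ given orally at 50 mg/kg/day once daily over the same days. Tumor growth and body weight monitored.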

Series [12] concerns Mus musculus. In words: Toxicity in C57BL/6 mouse bearing B16F10 tumor assessed as body weight loss at 50 mg/kg/day, po administered QD from day 5 to day 10 post-tumor implantation relative to vehicle-treated control. It counts as organism-based. More on the design: route oral. As to conditions: in vivo. The essentials: (§6)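 Syngeneic B16F10 melanoma: 6 × 10⁴ cells in 50% matrigel injected s.c. into the flank of female C57BL/6 mice, 6–8 weeks old, 20 g. PARP inhibitor given orally on days 5–10 at 10, 30 or 60 mg/kg/day, bid. TMZ given orally at 50 mg/kg/day, qd, days 5–10. Tumor growth and body weight followed to day 21.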

In series [13] the test system is Mus musculus. The experiment in a line: Antitumor activity against B16F10 tumor xenografted in C57BL/6 mouse assessed as tumor growth inhibition at 50 mg/kg/day, po administered QD from day 5 to day 10 post-tumor implantation. It counts as organism-based. The following applies: C57BL/6, B16-F10, po, read-out: GI. More on the design: route oral. The essentials: as §6

Series [14] deals with Mus musculus. The experiment in a line: (§7) Toxicity in C57BL/6 mouse bearing B16F10 tumor assessed as body weight loss at […], po administered BID from day 5 to day 9 post-tumor implantation co-administered with temozolomide relative to vehicle-treated control. It counts as organism-based. Details: route oral. The following applies: in vivo.
Series [15] deals with Mus musculus. The description is as §7. It counts as organism-based. Details: route oral. The following applies: in vivo. This is another data set of the same source.
Series [16] relates to Mus musculus. In words: Toxicity in C57BL/6 mouse bearing B16F10 tumor assessed as body weight loss at 5 mg/kg/day, po administered BID from day 5 to day 9 post-tumor implantation co-administered with temozolomide relative to vehicle-treated control. The format is organism-based. Details: route oral. The following applies: in vivo. Put shortly:
as §5

Series [17] deals with B16-F10. In words: Potentiation of TMZ antitumor activity against mouse B16F10 cells xenografted in po dosed C57BL/6 mouse assessed as increase in tumor growth inhibition administered BID from day 5 to day 9 post-tumor implantation. The format is functional, organism-based. Put shortly: as §5
In series [18] the test system is B16-F10. In words: Potentiation of temozolomide-induced antitumor activity against mouse B16F10 cells xenografted in po dosed C57BL/6 mouse assessed as tumor growth inhibition administered BID from day 5 to day 10 post-tumor implantation. It counts as functional, organism-based. The essentials:
as §6

Series [19] relates to Mus musculus. The experiment in a line: Toxicity in C57BL/6 mouse bearing B16F10 tumor assessed as body weight loss at 60 mg/kg/day, po administered BID from day 5 to day 10 post-tumor implantation co-administered with temozolomide relative to vehicle-treated control. As to conditions: in vivo.
Series [20] relates to Mus musculus. In words: Toxicity in C57BL/6 mouse bearing B16F10 tumor assessed as body weight loss at 30 mg/kg/day, po administered BID from day 5 to day 10 post-tumor implantation co-administered with temozolomide relative to vehicle-treated control. The following applies: in vivo. It counts as organism-based. Details: route oral. Put shortly:
as §6

Series [21] concerns Mus musculus. The experiment in a line: Toxicity in C57BL/6 mouse bearing B16F10 tumor assessed as mortality at 10 to 30 mg/kg/day, po administered BID from day 5 to day 10 post-tumor implantation co-administered with temozolomide. It counts as organism-based. Details: route oral. As to conditions: in vivo.

In general, half-life refers to how long it takes for the measured level to halve. A high value points to slow loss. As usually defined, the AUC(0-t) is exposure summed from dosing to a finite time, without extrapolation to infinity. High values mean high exposure, low ones low exposure. As usually defined, the bioavailability is the share of a dose that reaches the circulation, judged against a reference dose that is usually intravenous. The Cmax is the highest concentration seen after dosing. `O=C(c1cc(Cc2n[nH]c(=O)c3c2NCCC3)ccc1F)N1CCN(c2ncccn2)CC1` gave a half-life in series [1] of 232 min. Further, the Vd in series [2] amounted to 4.99 L/kg. Further, the AUC(0-t) at 3 h in [3] stood at 2900 ng·h/mL. In addition, the AUC(0-t) at 8 h in [4] was 9060 ng·h/mL. In addition, the bioavailability in series [5] was determined as 36%. The clearance in series [6] was 14.8 mL/min/kg. The molecule also registered a Cmax in [7] of 5600 ng/mL.
Consider `O=C(c1cc(Cc2n[nH]c(=O)c3c2NCCC3)ccc1F)N1CCN(C(=O)C(F)(F)F)CC1`, for which, in [3], the AUC(0-t) at 3 h is 70 ng·h/mL.
In general, AUC refers to the area under the concentration-time curve, a measure of exposure. Lower therefore signals less exposure. With `O=C(c1cc(Cc2n[nH]c(=O)c3c2CCCC3)ccc1F)N1CCN(c2ncccn2)CC1`, the half-life in series [1] is 21.6 min. Further, in series [2], the Vd was found to be 2.33 L/kg. Besides, in the series with Mus musculus [8], the AUC came out at 2380 ng·h/mL. In addition, the F in the series on Mus musculus [9] is on record as 48%. Further, the CL with Mus musculus [10] was determined as 75.8 mL/min/kg. In addition, the highest level in series [7] (Cmax) was 1030 ng/mL.
For the molecule `Cn1nnc2c(C(N)=O)ncn2c1=O` [TEMOZOLOMIDE], the Activity is 2% with Mus musculus [11] and 1% with Mus musculus [12]. Moreover, the inhibition at 50 mg/kg in the series on Mus musculus [13] was determined as 30%.
For the molecule `O=C(c1cc(Cc2n[nH]c(=O)c3c2NCCC3)ccc1F)N1CCN(c2ccccn2)CC1`, the Activity in the series on Mus musculus [14] was 3%; in the series with Mus musculus [15] it was 3%; with Mus musculus [16] it was 21%; in the series with B16-F10 [17] it was “Dose-dependent effect”. Also, the half-life in [1] is 156 min. In addition, in series [2], the Vd turned out to be 7.66 L/kg. This molecule also had an AUC(0-t) at 3 h in [3] of 2900 ng·h/mL. The molecule also returned an AUC(0-t) at 8 h in [4] of 5950 ng·h/mL. In addition, the bioavailability in series [5] was determined as 67%. The same molecule showed a clearance in series [6] of 34 mL/min/kg. Also, in series [7], the concentration peaked (Cmax) at 2010 ng/mL.
In series [1], `O=C1CCCN1c1cc(Cc2n[nH]c(=O)c3c2CCCC3)ccc1F` gave a half-life of 16.8 min. In addition, the Vd in series [2] was found to be 4.78 L/kg. In the series on Mus musculus [8], the AUC amounted to 330 ng·h/mL. This molecule also came in with a F in the series on Mus musculus [9] of 13%. Also, in the series on Mus musculus [10], the CL came to 195.3 mL/min/kg. This molecule registered a Cmax in [7] of 140 ng/mL.
For the molecule `CC(=O)N1CCN(C(=O)c2cc(Cc3n[nH]c(=O)c4c3NCCC4)ccc2F)CC1`, the AUC(0-t) at 3 h in series [3] worked out at 70 ng·h/mL.
On the same count and under the same terms, next, `O=C(c1cc(Cc2n[nH]c(=O)c3c2NCCC3)ccc1F)N1CCN(c2ccccc2)CC1`: 2900 ng·h/mL.
With `O=C1CCCN1c1cc(Cc2n[nH]c(=O)c3c2NCCC3)ccc1F`, the Activity result with B16-F10 [18] was “Dose-dependent effect”; with Mus musculus [19], 12%; with Mus musculus [20] it was 3%; in the series with Mus musculus [21], “Non-toxic”. The molecule further showed a half-life in series [1] of 29.4 min. The Vd in [2] was found to be 5.25 L/kg. This molecule registered an AUC in the series on Mus musculus [8] of 3110 ng·h/mL. This molecule also had a F with Mus musculus [9] of 106%. For the same molecule, the CL in the series with Mus musculus [10] came to 124 mL/min/kg. In addition, in series [7], the Cmax came to 1500 ng/mL.
The molecule `O=C(c1cc(Cc2n[nH]c(=O)c3c2CCCC3)ccc1F)N1CCN(c2ccccn2)CC1` showed a half-life in series [1] of 66 min. Further, in [2], the Vd turned out to be 9.48 L/kg. Moreover, the AUC in the series with Mus musculus [8] was 2700 ng·h/mL. In the series with Mus musculus [9], this molecule registered an F of 74%. The molecule also registered a CL in the series with Mus musculus [10] of 98.7 mL/min/kg. In addition, in [7], the Cmax stood at 1090 ng/mL.
With `O=C1CCCC(=O)N1c1cc(Cc2n[nH]c(=O)c3c2NCCC3)ccc1F`, the AUC(0-t) at 3 h in series [3] came to 70 ng·h/mL.
